From ChEMBL document CHEMBL2146464, “Structure-activity relationship study of nitrosopyrimidines acting as antifungal agents” (Bioorg Med Chem, 2012)
Calls of active or inactive are those of the source.

Experiments:
Type in all cases: functional, organism-based
Candida albicans = experiment: Antifungal activity against Candida albicans ATCC 10231 at 0.98 to 250 ug/mL after 48 hrs by NCCLS broth microdilution method
Summary of the method: (§1)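 Yeast MIC by NCCLS M27-A3 broth microdilution in RPMI-1640 buffered to pH 7.0 with MOPS. Twofold dilutions of 250–0.98 µg/mL, final DMSO ≤1%. Inoculum 1–5 × 10³ CFU/mL. Incubated at 30 °C in a moist dark chamber. Read visually at 48 h. MIC100 is the lowest concentration with no visible growth versus drug-free control.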

Candida tropicalis = experiment: Antifungal activity against Candida tropicalis at 0.98 to 250 ug/mL after 48 hrs by NCCLS broth microdilution method; summary of the method: as §1
Cryptococcus neoformans = experiment: Antifungal activity against Cryptococcus neoformans ATCC 32264 at 0.98 to 250 ug/mL after 48 hrs by NCCLS broth microdilution method; summary of the method: as §1
Aspergillus flavus = experiment: Antifungal activity against Aspergillus flavus ATCC 9170 at 0.98 to 250 ug/mL by NCCLS broth microdilution method
Summary of the method: (§2)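 MIC by broth microdilution per NCCLS M27-A3/M38-A2 in RPMI-1640 buffered to pH 7.0 with MOPS. Twofold dilutions from 250–0.98 µg/mL, final DMSO ≤1%. Inoculum 1–5 × 10³ CFU/mL. Incubated in a moist dark chamber, 30 °C for Aspergillus and 28–30 °C for dermatophytes. Read visually when control growth allowed. Endpoint is the lowest concentration giving total inhibition of visible growth (MIC100).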

Aspergillus fumigatus = experiment: Antifungal activity against Aspergillus fumigatus ATCC 26934 at 0.98 to 250 ug/mL by NCCLS broth microdilution method; summary of the method: as §2
Aspergillus niger = experiment: Antifungal activity against Aspergillus niger ATCC 9029 at 0.98 to 250 ug/mL by NCCLS broth microdilution method; summary of the method: as §2
Nannizzia gypsea = experiment: Antifungal activity against Microsporum gypseum CCC 115 at 0.98 to 250 ug/mL by NCCLS broth microdilution method; summary of the method: as §2
Trichophyton rubrum = experiment: Antifungal activity against Trichophyton rubrum CCC 110 at 0.98 to 250 ug/mL by NCCLS broth microdilution method; summary of the method: as §2
[1] = system: Trichophyton mentagrophytes; experiment: Antifungal activity against Trichophyton mentagrophytes ATCC 9972 at 0.98 to 250 ug/mL by NCCLS broth microdilution method; summary of the method: as §2

Measured: Activity

CNc1nc(N)nc(NCc2ccccc2)c1N=O
inactive: all assays above

COc1nc(N)c(N=O)c(N2CCCC2)n1
inactive: all assays above

Nc1nc(NCc2ccccc2)c(N=O)c(NCc2ccccc2)n1
inactive: all assays above

COc1nc(NCCOC(C)=O)nc(Nc2cccc(Cl)c2)c1N=O
inactive: all assays above

COc1nc(N)nc2c1nnn2C12CC3CC(CC(C3)C1)C2
inactive: all assays above

CCOC(=O)CCNc1nc(N)nc(OC)c1N=O
inactive: all assays above

CCOC(=O)[C@H](C)Nc1nc(N)nc(OCC2CCCCC2)c1N=O
inactive: all assays above

COc1nc(N)nc2c1NC(=O)[C@H](Cc1ccccc1)N2
inactive: all assays above

CCOC(=O)CCNc1nc(N)nc(Nc2ccccc2)c1N=O
inactive: all assays above

CCCCNc1nc(N)nc(Nc2ccccc2)c1N=O
inactive: all assays above

COc1nc(NCCOC(C)=O)nc(Nc2ccccc2)c1N=O
inactive: all assays above

CCOC(=O)[C@H](Cc1ccccc1)Nc1nc(N)nc(OCC2CCCCC2)c1N=O
inactive: all assays above

Nc1nc2c(c(OCC3CCCCC3)n1)NC(=O)[C@H](Cc1ccccc1)N2
inactive: all assays above

CC(C)Nc1nc(N)nc(Nc2cccc(Cl)c2)c1N=O
inactive: all assays above

COc1nc(NCCO)nc(Nc2ccccc2)c1N=O
inactive: all assays above

COc1nc(N)c(N=O)c(=O)n1Cc1ccccc1
inactive: all assays above

CC(C)Nc1nc(N)nc(NCc2ccccc2)c1N=O
inactive: all assays above

CCOC(=O)CNc1nc(N)nc(OC)c1N=O
inactive: all assays above

C[C@@H]1Nc2nc(N)nc(OCC3CCCCC3)c2NC1=O
inactive: all assays above
